19 compounds from ChEMBL document CHEMBL1143790, “Effect of substituents on diarylmethanes for antitubercular activity” (2007) can be followed below.

Common to all, as to format: functional
Assay [1] has as its system Mycobacterium tuberculosis. Description: Antitubercular activity against Mycobacterium tuberculosis H37Rv by microdilution method. The gist of the method: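 Agar microdilution: serial two-fold compound dilutions in 7H10 agar, with H37Rv as test organism. MIC was the concentration completely inhibiting growth and colony-forming ability of M. tuberculosis.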
On the technique in general: Broth dilution looks for growth in wells or tubes with falling amounts of substance.

Assay [2] concerns Mycobacterium tuberculosis. In words: Antitubercular activity against Mycobacterium tuberculosis H37Rv by BACTEC method. In a few lines: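 Radiometric BACTEC 12B (7H12) broth; compounds from 1 mg/mL DMSO stock, DMSO-only controls, isoniazid and rifampin references. H37Rv inoculated at 10⁴–10⁵ CFU/mL, plus 1:100-diluted inoculum control. Incubated at 37 °C with daily GI readings until the 1:100 control reached GI 30. MIC was the concentration giving a final GI below the 1:100 control ([…] inhibition).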

The test system of assay [3] is Mycobacterium tuberculosis. In words: Antitubercular activity against Mycobacterium tuberculosis H37Rv by MABA assay.
Assay [4] in a line: Selectivity index, IC50 for vero cells to MIC for Mycobacterium tuberculosis H37Rv.

Values after ≈ are worked out from the molar mass of the structure shown. Where only a bound is given, the exact number is not on record here.

On to `CN(C)CCOc1ccc(C(c2ccc(O)cc2)c2cc3ccccc3c3ccccc23)cc1` (centres undefined), for which the MIC – broadly, the lowest concentration that inhibits growth of the organism – in assay [1] turned out to be 12.5 µg/mL (≈ 27.9 µM); in assay [2] it was 12.5 µg/mL (≈ 27.9 µM); in assay [3], 25 µg/mL (≈ 55.9 µM).
Take `CCN(CC)CCOc1ccc(C(c2ccc(OC)cc2)c2cc3ccccc3c3ccccc23)cc1` (centres undefined): the minimum inhibitory concentration (MIC) in assay [1], in assay [2] and in assay [3] was 6.25 µg/mL (≈ 12.8 µM) throughout. Further, the Selectivity index in assay [4] is given as 20.
On to `COc1ccc(C(c2ccc(OCCN(C)C)cc2)c2c3ccccc3cc3ccccc23)cc1` (centres undefined), for which the MIC in assay [1] and in assay [3] was 12.5 µg/mL (≈ 27.1 µM) in each case.
`COc1ccc(C(c2ccc(OCCN3CCCCC3)cc2)c2cn(S(=O)(=O)c3ccccc3)c3ccccc23)cc1` (centres undefined): the minimal inhibitory concentration (MIC) in assay [1], in assay [2] and in assay [3] was 6.25 µg/mL (≈ 10.8 µM) each time. This compound also yielded a Selectivity index in assay [4] of 10.
As to `COc1ccc(C(c2ccc(OCCN(C)C)cc2)c2cccnc2)cc1` (centres undefined), the MIC in assay [1] and in assay [3] was above 25 µg/mL in each case.
`COc1ccc(Cc2ccc(OCCN(C)C)cc2)cc1`: the MIC in assay [1] and in assay [3] was above 25 µg/mL in each case.
Take `COc1ccc(C(c2ccc(OCCN3CCCC3)cc2)c2cn(S(=O)(=O)c3ccccc3)c3ccccc23)cc1` (centres undefined): the MIC in assay [1] and in assay [3] was 12.5 µg/mL (≈ 22.1 µM) in each case.
As to `CCN(CC)CCOc1ccc(C(c2ccc(OC)cc2)c2cn(S(=O)(=O)c3ccccc3)c3ccccc23)cc1` (centres undefined), the MIC in assay [1] and in assay [3] was 12.5 µg/mL (≈ 22 µM) in each case.
For `COc1ccc(C(c2ccc(OCCN(C)C)cc2)c2cc3ccccc3c3ccccc23)cc1` (centres undefined), the MIC was determined as 25 µg/mL (≈ 54.2 µM) in assay [1], 12.5 µg/mL (≈ 27.1 µM) in assay [2] and 25 µg/mL (≈ 54.2 µM) in assay [3].
For the compound `COc1ccc(C(c2ccc(OCCN3CCCCCC3)cc2)c2cn(S(=O)(=O)c3ccccc3)c3ccccc23)cc1` (centres undefined), the minimum inhibitory concentration (MIC) in assay [1], in assay [2] and in assay [3] was 12.5 µg/mL (≈ 21 µM) in each case.
Take `COc1ccc(C(c2ccc(OCCN(C)C)cc2)c2cn(S(=O)(=O)c3ccccc3)c3ccccc23)cc1` (centres undefined): the minimal inhibitory concentration (MIC) in assay [1] is above 12.5 µg/mL; in assay [3], above 25 µg/mL.
With `Oc1ccc(C(c2ccc(OCCN3CCCCC3)cc2)c2cc3ccccc3c3ccccc23)cc1` (centres undefined), the MIC in assay [1] came out at 12.5 µg/mL (≈ 25.6 µM); in assay [2], 12.5 µg/mL (≈ 25.6 µM); in assay [3] it was 25 µg/mL (≈ 51.3 µM).
For `CCN(CC)CCOc1ccc(C(c2ccc(OC)cc2)c2cccnc2)cc1` (centres undefined), the MIC in assay [1] was above 25 µg/mL; in assay [2], 12.5 µg/mL (≈ 32 µM); in assay [3], above 25 µg/mL.
Turning to `CCN(CC)CCOc1ccc(C(c2ccc(O)cc2)c2cc3ccccc3c3ccccc23)cc1` (centres undefined), the minimum inhibitory concentration (MIC) in assay [1] amounted to 12.5 µg/mL (≈ 26.3 µM); in assay [2] it was 12.5 µg/mL (≈ 26.3 µM); in assay [3], 25 µg/mL (≈ 52.6 µM).
As for `COc1ccc(C(c2ccc(OCCN3CCCCC3)cc2)c2cccnc2)cc1` (centres undefined), the MIC in assay [1] was above 25 µg/mL; in assay [2], 12.5 µg/mL (≈ 31.1 µM); in assay [3], above 25 µg/mL.
With `COc1ccc(C(c2ccc(OCCN3CCCC3)cc2)c2cc3ccccc3c3ccccc23)cc1` (centres undefined), the MIC in assay [1], in assay [2] and in assay [3] was 6.25 µg/mL (≈ 12.8 µM) in each case. For the same compound, in assay [4], the Selectivity index came out at 20.
As to `COc1ccc(C(c2ccc(OCCN3CCCC3)cc2)c2cccnc2)cc1` (centres undefined), the minimum inhibitory concentration (MIC) was above 25 µg/mL in assay [1], 12.5 µg/mL (≈ 32.2 µM) in assay [2] and above 25 µg/mL in assay [3].
For `COc1ccc(C(c2ccc(OCCN3CCCCC3)cc2)c2cc3ccccc3c3ccccc23)cc1` (centres undefined), the MIC in assay [1], in assay [2] and in assay [3] was 6.25 µg/mL (≈ 12.5 µM) in each case. The same compound gave a Selectivity index in assay [4] of 10.
For `COc1ccc(Cc2ccc(OCCN3CCCCC3)cc2)cc1`, the minimal inhibitory concentration (MIC) in assay [1] and in assay [3] was above 25 µg/mL each time.
